The EternaBench riboswitch data

System: MS2 coat protein
Assay: apparent Kd, MS2 coat protein; higher = weaker binding; RNA-MaP array; FMN 200 µM where present
How it was run: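 Stalled E. coli RNA polymerase transcribed each design on Illumina sequencing-chip clusters. The clusters were titrated with SNAP-549-labelled MS2 coat protein, starting at 0.7 or 1.5 nM and doubling up to 3 µM, first without ligand and then with constant ligand, in 100 mM Tris-HCl pH 7.5, 80 mM KCl, 4 mM MgCl2, BSA, DTT, yeast tRNA and Tween-20. Green signal was normalised to red-channel RNA signal and to the control-cluster median Fmax. The apparent Kd is the median of filtered binding-curve fits made for each cluster.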

[1] = designed as: OFF switch for flavin mononucleotide, no ligand
[2] = ligand present: flavin mononucleotide, designed as: OFF switch for flavin mononucleotide
[3] = designed as: ON switch for flavin mononucleotide, no ligand
[4] = ligand present: flavin mononucleotide, designed as: ON switch for flavin mononucleotide

| Sequence | apparent Kd [1] [nM] | apparent Kd [2] [nM] | apparent Kd [3] [nM] | apparent Kd [4] [nM] |
| --- | --- | --- | --- | --- |
| GUGAUACAUGAGGAUCACCCAUGUCAGGAUAUGAUACUAUGUACUUCGGUACAUAGUAUCAGAAGGGACAGUGA | 138 | 92.5 |  |  |
| GUGCAUACGUGAGGAUAUGUAUUAGAUAGUGGUACAGAAGGCAUGUCUGAUGACAUGAGGAUCACCCAUGUUGGCACAGUGCGC |  |  | 59.7 | 29.6 |
| GUGCCAUAUGAGAAGGCGAUCAUGAAACAUGAUCGAGGAUAUCAUGAAAACAUGAGGAUCACCCAUGUAUGGGUAUUAAGGUAC |  |  | 64.3 | 28.9 |
| GUGCGUGGCUAGGAUAUUGUGGAGUUUAGUCAGCGAGAAGGAGCCACAUGAGGAUCACCCAUGUGGUGAAGCUC | 19.9 | 75 |  |  |
| GUGCGUGGCUAGGAUAUUGUGGAGUUUAGUCAGCGAGAAGGCGCCACAUGAGGAUCACCCAUGUGGUGUUGCUC | 13.1 | 14.7 |  |  |
| GUGCUGGAGCUUUGCUUUAGUCGUACAUGAGGAUCACCCAUGUAGGAUAUGGUAGGCUUUGCUUACUAGAAGGAUAGAGUGGUC | 40.3 | 26.8 |  |  |
| GUGCUUGUCGGAGGAUAUGGUUACAUGAGGAUCACCCAUGUUAUGCUUGGUUACUUGUUUAGUUUCCAGAAGGUCGAUUGGUUG | 69.6 | 132 |  |  |
| GUGGACGUCGUAGGAUAUGUAGGAUAUUCCUACAUGAGGAUCACCCAUGUUGACAUGGAAGAAGGACAGAAGGACGAUGUCCAU |  |  | 262 | 4.51 |
| GUGGCUAGUACAGGAUAUUAGUGCGUGUAGUAUUGAGAAGGGUACAUGAGGAUCACCCAUGUGAUCAAUCACUGUUAAGGUCGC | 252 | 177 |  |  |
| GUGGUACAUGAGGAUCACCCAUGUUAGGAUAUCGCGUGGUUUUUUGCGGCCGCGCGCGCGAGAAGGGACGUCUU | 41.4 | 31.7 |  |  |
| GUGGUCAGACAUGAGGAUCACCCAUGUGGAAUAAAUAACGUCAAGGAUAUUCAAUAUAGGAUAUAGAAGAAGGUGAGAUUGGUG |  |  | 153 | 177 |
| GUGGUCAGACAUGAGGAUCACCCAUGUGGAAUAAAUAAGGAAAAGGAUAUCGAAUAUAGGAUAUACGAGAAGGUUUGGUUGGUG |  |  | 96.5 | 98.8 |
| GUGGUCAGACAUGAGGAUCACCCAUGUGGAAUAAAUAAGGAAAAGGAUAUGGAAUAUAGGAUAUACCAGAAGGUUUGGUUGGUG |  |  | 105 | 127 |
| GUGGUCAGACAUGAGGAUCACCCAUGUGGAAUAAAUAAGGAGAAGGAUAUCUAAUAUAGGAUAUAAGAGAAGGUUUGGUUGGUG |  |  | 74 | 68 |
| GUGGUGCAUAUACGUGGAUGUACAUGAGGAUCACCCAUGUAAGAGGAUAUGCGGAUACUAGCUCAGUAGAAGGCUUACAAAUGA | 9.74 | 9.15 |  |  |
| GUGUACAGAGGAUAUACAUAAGCUAGGAAACUAGCAAACUCACAUGAGGAUCACCCAUGUAGAAGGCUGUACAC | 48 | 257 |  |  |
| GUGUACAGAGGAUAUACAUGAGCUAGGAAACUAGCAACUUCACAUGAGGAUCACCCAUGUAGAAGGCUGUACAC | 26 | 128 |  |  |
| GUGUACAGAGGAUAUACUUAUGGAGUUACGAAAGUAACUUCACAUGAGGAUCACCCAUGUAGAAGGCUGUACAC | 27.3 | 31 |  |  |
| GUGUAGAUAGGAUAUACAUGAGUCUAGCGAAGCUAGAUUCUACAUGAGGAUCACCCAUGUAGAAGGGUCUACAC | 15.9 | 18.5 |  |  |

| Sequence | apparent Kd [1] [nM] | apparent Kd [2] [nM] | apparent Kd [3] [nM] | apparent Kd [4] [nM] |
| --- | --- | --- | --- | --- |
| GUUAGUUAAGGAUAUACUGGGAGCUGCGGCGUCUCGCCGCAACAUGAGGAUCACCCAUGUAGAAGGUGACCAUU | 320 | 229 |  |  |
| GUUAUACAUGAGGAUCACCCAUGUCAAUGUAGUCGAGGAUAUGGGUAGCUAUGAGGCGUACUAGAAGGCGAGGAGU |  |  | 77.8 | 160 |
| GUUAUUUAUGUAGGAUAUGCGAGGCGAGCCUGAGCAGAAGGACAUGAGGAUCACCCAUGUAUUGCGGUUUAUGUUCAGAUCGCU | 15.3 | 19 |  |  |
| GUUCAAGUAAAGGAUAUGUAGAGCCGCGAGGCCGCAGAAGGUUGCACAUGAGGAUCACCCAUGUCGUCUCUGAU | 17.1 | 21.2 |  |  |
| GUUGCACAAAUUAACAUGAGGAUCACCCAUGUCAAAAGACAUGAGGAUAUGGAUCUGAAGAAGAUCCAGAAGGCAUAGUGCUAA |  |  | 370 | 23.7 |
| GUUGGCUGAGGAUAUGCUUGCGUGCGUUUGUGUCGCGGGUGACAUGAGGAUCACCCAUGUAGAAGGUGGUCGGC | 1530 | 980 |  |  |
| GUUGUCUAUGUAGGAUAUGCGAGGCGAGCCUAAGCAGAAGGACAUGAGGAUCACCCAUGUAUUGCGGUCUGCGUUCAGAUCGCU | 38.1 | 141 |  |  |
| GUUUAGUGAGGAUAUGUGGCAUAGAUCGAGCGCGGUCGGCUACAGAAGGCACAUGAGGAUCACCCAUGUUUCUC | 39.9 | 498 |  |  |
| GUUUAGUGAGGAUAUGUGGCGUGGAUCGAGCGCGGUCGGCUACAGAAGGCACAUGAGGAUCACCCAUGUUUCUC | 106 | 280 |  |  |
| GUUUAGUGAGGAUAUGUGGCUUCGAUCGUGCGCGGUCUGCUACAGAAGGCACAUGAGGAUCACCCAUGUUUCUC | 173 | 527 |  |  |
| GUUUAUUUACAGAAGGUGUUUUACAUGAGGAUCACCCAUGUUUAAAUUUAUAAAGAAUUUAUUUACAAGGAUAUGUACAAUUUU |  |  | 34.1 | 19 |
| GUUUCGUGAGGAUAUGUGGCUUCGAUCGUGCGAAGAAGGCUACAGAAGGCACAUGAGGAUCACCCAUGUUCCUC | 85.7 | 592 |  |  |
| GUUUUGAUAGGAUAUACAUGAGGAUCACCCAUGUCCCACCCGUUACCUCUGACCCUAUGUAGAAGGAUCGUUUG | 34.3 | 26.4 |  |  |
| GUUUUGGGAGGAUAUAUGUGGAUUAUUUUCGUAUGUUGUUUACAUGAGGAUCACCCAUGUAGAAGGUCUAGAGC | 68.3 | 198 |  |  |
| GUUUUUCCUCAUGUACAUGAGGAACAUGAGGAUCACCCAUGUAGAAGGAAUUCUCUUAAAUUAAGUUAGGAUAUACAUAUAUUU | 464 | 285 |  |  |
| GUUUUUUUUAGUUCAUACUAUAAGAUAGAAGGUGAAAUAUUGACAUGAGGAUCACCCAUGUAAUUCAAGGAUAUGUAGUUACUC |  |  | 34.3 | 22.7 |
| UAAAAGACUAGCAAAUAGACCUUCACAUGAGGAUCACCCAUGUAGGAUAUGAGCAGAAAAUCUGCUCAGAAGGACAUGCUAGUC | 3.38 | 3.6 |  |  |
| UAAACACCCUCAUGUGCCUGAGGACAUGAGGAUCACCCAUGUAAGGAUAUAGCCAUUAAAUCUAACUAGAAGGUACAGGACAUC | 242 | 169 |  |  |
| UAACCUCGCGUCAGGAUAUGCGAGGACUGUGACGUGCAGAAGGGACAUGAGGAUCACCCAUGUGAAAGAAUUAA | 25.2 | 25.4 |  |  |

| Sequence | apparent Kd [1] [nM] | apparent Kd [2] [nM] | apparent Kd [3] [nM] | apparent Kd [4] [nM] |
| --- | --- | --- | --- | --- |
| UAAGAGUGAGGAUAUACGUCGCUGGUCAGGAUGGACGCAUGACAUGAGGAUCACCCAUGUAGAAGGCACAAAAC | 23.8 | 43.7 |  |  |
| UAAGUGUGAGGAUAUUCGUAGUACACGGAGACGUGUAUUACGGAGAAGGCACAUGAGGAUCACCCAUGUUCCUU | 20.7 | 182 |  |  |
| UAAGUUGUGGUAGGAUAUACUUUAAAUUUCUCUAUCCAUACAUGAGGAUCACCCAUGUUUACAUUGUAGAAGGACCUUUUUGUU | 24.2 | 21.1 |  |  |
| UAAUAAAGUGUGAGGAUAUGCUGGUCCUUAGAUCAGCAGAAGGCACAUGAGGAUCACCCAUGUAAUAUAUAAAU | 40 | 281 |  |  |
| UAAUAAUAAUAAUACGUCAUUACAUGAGGAUCACCCAUGUAUAAGGAUAUGCAGUGGAAUACACUGCAGAAGGUAUACAAGACG | 22.6 | 26.7 |  |  |
| UAAUAAUUAUGAGGAUAUAUACAACAUGAGGAUCACCCAUGUACCCAUGUAGUAGAAGGCAUAUUUUUAGUUAAUAACAUAACU |  |  | 75.2 | 31.1 |
| UAAUAUUUAUAAUAUUAUUACAUUAGAAGGCAAGACAUGUGGAUACAUGAGGAUCACCCAUGUAUUGAGGAUAUAGACAUAUAU | 14.6 | 21.7 |  |  |
| UAAUUAAGUGUGAGGAUAUGCUGGUCCUUGGAUCAGCAGAAGGCACAUGAGGAUCACCCAUGUAAUUUAUUUAU | 85.1 | 328 |  |  |
| UAAUUGUGAGGAUAUUCGAAUAACACGGAGACGUGUUGUUCGGAGAAGGCACAUGAGGAUCACCCAUGUUCCUU | 17.5 | 102 |  |  |
| UAAUUGUGAGGAUAUUCGUUUUACACGGAGACGUGUAGAACGGAGAAGGCACAUGAGGAUCACCCAUGUUCCUU | 18 | 100 |  |  |
| UACAAUCUAUCUGAGGAUAUCAUGAAAAAAACAUGAGGAUCACCCAUGUGCAGGAAAACUGCAUAUGAGAAGGCAGAUAGAUUGA |  |  | 873 | 26.9 |
| UACAGACAUGAGGAUCACCCAUGUAAGGAUAUCGGUACUAAUGGUAUAAUCUACUUAGCGAGAAGGUACAGUGU | 33.9 | 30.5 |  |  |
| UACGGACAUGAGGAUCACCCAUGUGAGGAUAUCGAUAACGAUAGCAUAAUAUAAACGGCGAGAAGGCACAGCGU | 32.6 | 45.8 |  |  |
| UACGGGAGUGGAGGAUAUGCGUAGUACGCUAGAGCAGAAGGCCACAUGAGGAUCACCCAUGUGUCGUCGAAUGCGAUACGCUGG | 17.6 | 77.3 |  |  |
| UACUGGUGUGAGAAGGGACGUAUCUCCAUGAGGGUAGGGCUAUUAGAGAAGUCAGGAUAUCACAUGAGGAUCACCCAUGUGACG | 8.25 | 9.9 |  |  |
| UACUUGUUAGGAUAUCUUACAUUUGCAUUAUAGCAACUAUUGGAGAAGGGACAUGAGGAUCACCCAUGUUUGGU | 39.9 | 48.2 |  |  |
| UAGAGCGCUUGAGGAUAUCGCUUUGUGAUGGUACUCAUGCUUGUUACAUGAGGAUCACCCAUGUGCGAGAAGGCAGGCCGUUAG | 59.3 | 12.6 |  |  |
| UAGCCACAAGGAUAUACAUGAGGAUCACCCAUGUUUCCAGGAUGCCCUCUCAUGGGUUGUAGAAGGUGUCGGCG | 15.8 | 17.9 |  |  |
